Test results from ChEMBL document CHEMBL5653632, “PRMT5 inhibition disrupts splicing and stemness in glioblastoma” (Nat Commun, 2021).
Activity calls are given as the source filed them. The calls are words filed in the database; no cut-off is given here.

Legend:
G411 [1] = experiment: Antiproliferative activity against human G411 cells at 1 uM incubated for 9 to 12 days by IncuCyte zoom live-cell imaging analysis; assay type: functional, cell-based; conditions: time 9-12 day
Summary of the method: (§1)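 Adherent GSCs were cultured in serum-free medium with EGF and bFGF on poly-L-ornithine/laminin and plated in triplicate in 96-well plates. They were treated at 1 µM, with 1 µM SGC2096 or 0.05% DMSO as controls, for 9–12 days or until DMSO wells were confluent. Medium with drug was refreshed every 5 days. IncuCyte confluence was imaged every 8 h and normalized to each well's initial confluence.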

G411 [2] = experiment: Induction of senescence in human G411 cells at 1 uM after 5 days by SA-beta-galactosidase based assay; assay type: functional, cell-based; conditions: time 5.0 day
Summary of the method: (§2)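 GSCs were treated at 1 µM for 5 days, with SGC2096 and DMSO as controls and n = 3. Cells were fixed in 4% paraformaldehyde for 5 min at RT, stained overnight with SA-β-gal solution, and counterstained with nuclear fast red. Blue cells were counted as a fraction of total cells.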

[3] = Antiproliferative activity against human G895 cells incubated for 9 to 12 days by IncuCyte zoom live-cell imaging analysis; assay type: functional, cell-based
Summary of the method: (§3)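 Adherent culture on poly-L-ornithine/laminin in serum-free NS-A medium with EGF and bFGF (10 ng/mL each) and heparin. Nine concentrations (3 nM–30 µM), three technical replicates per dose, DMSO control, medium and drug refreshed every 5 days, run until DMSO wells were confluent (9–20 days). Confluence was imaged live and normalized to DMSO. Curves were taken at the 95th percentile of time to DMSO confluence, and AAC was calculated.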

[4] = Antiproliferative activity against human BT069 cells incubated for 9 to 12 days by IncuCyte zoom live-cell imaging analysis; assay type: functional, cell-based
[5] = biological target: Protein arginine N-methyltransferase 5 (Homo sapiens) (UniProt O14744); experiment: Inhibition of PRMT5 in human G549 cells assessed as reduction in SDMA level at 1 uM after 7 days by Western blot analysis; assay type: cell-based; conditions: time 7.0 day
Protein arginine N-methyltransferase 5 (Homo sapiens), sequence (O14744 whole entry): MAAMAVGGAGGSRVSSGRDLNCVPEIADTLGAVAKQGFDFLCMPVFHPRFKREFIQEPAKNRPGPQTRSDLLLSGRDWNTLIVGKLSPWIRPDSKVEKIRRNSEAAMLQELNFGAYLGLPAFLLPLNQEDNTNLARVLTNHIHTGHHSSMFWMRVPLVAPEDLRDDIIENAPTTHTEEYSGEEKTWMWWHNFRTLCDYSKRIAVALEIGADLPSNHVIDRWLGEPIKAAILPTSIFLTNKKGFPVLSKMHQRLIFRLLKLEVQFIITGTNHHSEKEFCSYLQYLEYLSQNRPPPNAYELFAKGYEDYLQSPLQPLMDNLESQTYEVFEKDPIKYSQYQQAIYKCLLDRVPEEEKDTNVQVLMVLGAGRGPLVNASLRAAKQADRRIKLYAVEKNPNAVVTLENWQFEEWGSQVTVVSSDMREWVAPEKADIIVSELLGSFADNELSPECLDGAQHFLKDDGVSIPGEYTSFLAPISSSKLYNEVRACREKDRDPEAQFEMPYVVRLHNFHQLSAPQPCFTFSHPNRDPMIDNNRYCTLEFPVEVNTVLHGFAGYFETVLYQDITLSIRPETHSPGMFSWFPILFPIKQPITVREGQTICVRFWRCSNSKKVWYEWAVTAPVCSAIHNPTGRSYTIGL

G583 [6] = experiment: Induction of senescence in human G583 cells at 1 uM after 5 days by SA-beta-galactosidase based assay; assay type: functional, cell-based; conditions: time 5.0 day; summary of the method: as §2
[7] = Antiproliferative activity against human G861 cells incubated for 9 to 12 days by IncuCyte zoom live-cell imaging analysis; assay type: functional, cell-based; summary of the method: as §3
[8] = Antiproliferative activity against human G799 cells incubated for 9 to 12 days by IncuCyte zoom live-cell imaging analysis; assay type: functional, cell-based; summary of the method: as §3
[9] = Antiproliferative activity against human G837 cells incubated for 9 to 12 days by IncuCyte zoom live-cell imaging analysis; assay type: functional, cell-based; summary of the method: as §3
[10] = biological target: Protein arginine N-methyltransferase 5 (Homo sapiens) (UniProt O14744); experiment: Inhibition of PRMT5 in human G583 cells assessed as reduction in SDMA level at 1 uM after 5 days by Western blot analysis; assay type: cell-based; conditions: time 5.0 day
Summary of the method: (§4)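 Symmetric dimethylarginine on SmB/B' was measured by western blot with IRDye secondary antibodies and infrared imaging.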

[11] = Antiproliferative activity against human G702 cells incubated for 9 to 12 days by IncuCyte zoom live-cell imaging analysis; assay type: functional, cell-based; summary of the method: as §3
[12] = Antiproliferative activity against human BT143 cells incubated for 9 to 12 days by IncuCyte zoom live-cell imaging analysis; assay type: functional, cell-based
G583 [13] = experiment: Induction of apoptosis in human G583 cells at 1 uM after 5 days by Annexin-V staining based IncuCyte live cell imaging analysis; assay type: functional; conditions: time 5.0 day
G729 [14] = experiment: Induction of senescence in human G729 cells at 1 uM after 5 days by SA-beta-galactosidase based assay; assay type: functional, cell-based; conditions: time 5.0 day; summary of the method: as §2
[15] = Antiproliferative activity against human G561 cells incubated for 9 to 12 days by IncuCyte zoom live-cell imaging analysis; assay type: functional, cell-based; summary of the method: as §3
[16] = Antiproliferative activity against human G851 cells incubated for 9 to 12 days by IncuCyte zoom live-cell imaging analysis; assay type: functional, cell-based; summary of the method: as §3
G583 [17] = experiment: Inhibition of colony formation in human G583 cells assessed as reduction in sphere forming capacity at 1 uM incubated for 14 days by limiting dilution assay; assay type: functional, cell-based; conditions: time 14.0 day
Summary of the method: (§5)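 Each GSC line was seeded on non-adherent 96-well plates in 1:2 serial dilutions from 2000 to 4 cells per well, six replicates per dilution, in adherent-culture medium. Treatment was 1 µM, with SGC2096 and DMSO as controls, added on day 1 and replenished weekly. Wells were scored for spheres at 1 and 2 weeks, and sphere frequency was estimated by ELDA (single-hit model). n = 3.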

G561 [18] = experiment: Inhibition of colony formation in human G561 cells assessed as reduction in sphere forming capacity at 1 uM incubated for 14 days by limiting dilution assay; assay type: functional, cell-based; conditions: time 14.0 day; summary of the method: as §5
[19] = Antiproliferative activity against human G876 cells incubated for 9 to 12 days by IncuCyte zoom live-cell imaging analysis; assay type: functional, cell-based; summary of the method: as §3
G411 [20] = experiment: Inhibition of colony formation in human G411 cells assessed as reduction in sphere forming capacity at 1 uM incubated for 14 days by limiting dilution assay; assay type: functional, cell-based; conditions: time 14.0 day; summary of the method: as §5
[21] = Antiproliferative activity against human G477 cells incubated for 9 to 12 days by IncuCyte zoom live-cell imaging analysis; assay type: functional, cell-based; summary of the method: as §3
[22] = Antiproliferative activity against human HF7450 cells incubated for 9 to 12 days by IncuCyte zoom live-cell imaging analysis; assay type: functional, cell-based; summary of the method: as §3
[23] = Antiproliferative activity against human G800 cells incubated for 9 to 12 days by IncuCyte zoom live-cell imaging analysis; assay type: functional, cell-based; summary of the method: as §3
[24] = Antiproliferative activity against human G626 cells incubated for 9 to 12 days by IncuCyte zoom live-cell imaging analysis; assay type: functional, cell-based; summary of the method: as §3
G583 [25] = experiment: Antiproliferative activity against human G583 cells at 1 uM incubated for 9 to 12 days by IncuCyte zoom live-cell imaging analysis; assay type: functional, cell-based; conditions: time 9-12 day; summary of the method: as §1
[26] = Antiproliferative activity against human G566 cells incubated for 9 to 12 days by IncuCyte zoom live-cell imaging analysis; assay type: functional, cell-based; summary of the method: as §3
G561 [27] = experiment: Antiproliferative activity against human G561 cells at 1 uM incubated for 9 to 12 days by IncuCyte zoom live-cell imaging analysis; assay type: functional, cell-based; conditions: time 9-12 day; summary of the method: as §1
G411 [28] = experiment: Induction of apoptosis in human G411 cells at 1 uM after 5 days by Annexin-V staining based IncuCyte live cell imaging analysis; assay type: functional; conditions: time 5.0 day
[29] = biological target: Protein arginine N-methyltransferase 5 (Homo sapiens) (UniProt O14744); experiment: Inhibition of PRMT5 in human G411 cells assessed as reduction in SDMA level at 1 uM after 5 days by Western blot analysis; assay type: cell-based; conditions: time 5.0 day; summary of the method: as §4
G729 [30] = experiment: Induction of apoptosis in human G729 cells at 1 uM after 5 days by Annexin-V staining based IncuCyte live cell imaging analysis; assay type: functional; conditions: time 5.0 day
[31] = biological target: Protein arginine N-methyltransferase 5 (Homo sapiens) (UniProt O14744); experiment: Inhibition of PRMT5 in human G561 cells assessed as reduction in SDMA level at 1 uM after 5 days by Western blot analysis; assay type: cell-based; conditions: time 5.0 day; summary of the method: as §4
[32] = biological target: Protein arginine N-methyltransferase 5 (Homo sapiens) (UniProt O14744); experiment: Inhibition of PRMT5 in human G797 cells assessed as reduction in SDMA level at 1 uM after 7 days by Western blot analysis; assay type: cell-based; conditions: time 7.0 day
[33] = biological target: Protein arginine N-methyltransferase 5 (Homo sapiens) (UniProt O14744); experiment: Inhibition of PRMT5 in HFNS cells assessed as reduction in SDMA level at 1 uM after 5 days by Western blot analysis; assay type: cell-based; conditions: time 5.0 day
[34] = Antiproliferative activity against human G564 cells incubated for 9 to 12 days by IncuCyte zoom live-cell imaging analysis; assay type: functional, cell-based; summary of the method: as §3
[35] = Antiproliferative activity against human G523 cells incubated for 9 to 12 days by IncuCyte zoom live-cell imaging analysis; assay type: functional, cell-based; summary of the method: as §3
[36] = Antiproliferative activity against human HF5205 cells incubated for 9 to 12 days by IncuCyte zoom live-cell imaging analysis; assay type: functional, cell-based; summary of the method: as §3
[37] = Antiproliferative activity against human G583 cells incubated for 9 to 12 days by IncuCyte zoom live-cell imaging analysis; assay type: functional, cell-based; summary of the method: as §3
[38] = Antiproliferative activity against human BT119 cells incubated for 9 to 12 days by IncuCyte zoom live-cell imaging analysis; assay type: functional, cell-based

Row | SMILES | Activity (G411 [1]) | Activity (G411 [2]) | IC50 [3] | IC50 [4] | inhibition [5] | Activity (G583 [6]) | IC50 [7] | IC50 [8] | IC50 [9] | inhibition [10] | IC50 [11] | IC50 [12] | Activity (G583 [13]) | Activity (G729 [14]) | EC50 [15] | IC50 [16] | inhibition (G583 [17]) | inhibition (G561 [18]) | IC50 [19] | inhibition (G411 [20]) | also measured
1 | Nc1ncnc2c1ccn2[C@@H]1O[C@H]([C@H](O)c2ccccc2)[C@@H](O)[C@H]1O | Active | Active | 100 nM | 30 nM | Active | Active | 40 nM | 20 nM | 40 nM | Active | 20 nM | 160 nM | Active | Active | 10 nM | 10 nM | Active | Active | 30 nM | Active | EC50 [21]: 40 nM; EC50 [22]: 3 nM; IC50 [23]: 120 nM; EC50 [24]: 10 nM; Activity (G583 [25]): Active; IC50 [26]: 30 nM; Activity (G561 [27]): Active; Activity (G411 [28]): Active; inhibition [29]: Active; Activity (G729 [30]): Active; inhibition [31]: Active; inhibition [32]: Active; inhibition [33]: Active; IC50 [34]: 30 nM; IC50 [35]: 10 nM; EC50 [36]: 9 nM; EC50 [37]: 15 nM; IC50 [38]: 230 nM
2 | O=C(NC[C@H](O)CN1CCc2ccccc2C1)c1ccnc(NC2CCC2)c1 | Active | Active | 640 nM | 690 nM | Active | Active | 1280 nM | 680 nM | 5010 nM | Active | 1620 nM | 600 nM | Active | Active | 1000 nM | 570 nM | Active | Active | 2450 nM | Active | EC50 [21]: 3180 nM; EC50 [22]: 155 nM; IC50 [23]: 16400 nM; EC50 [24]: 480 nM; Activity (G583 [25]): Active; IC50 [26]: 2050 nM; Activity (G561 [27]): Active; Activity (G411 [28]): Active; inhibition [29]: Active; Activity (G729 [30]): Active; inhibition [31]: Active; inhibition [32]: Active; inhibition [33]: Active; IC50 [34]: 230 nM; IC50 [35]: 830 nM; EC50 [36]: 7 nM; EC50 [37]: 440 nM; IC50 [38]: 8640 nM
